# Source: ChEMBL document CHEMBL1123253, “Design and synthesis of a potent and specific renin inhibitor with a prolonged duration of action in vivo” (J Med Chem, 1986)
# Non-standard residues stand in square brackets, D forms with d. Residues, ends and D or L forms follow the SMILES beside them. ξ: configuration not given here. *: point of attachment. Sta = CC(C)C[C@H](N)[C@@H](O)CC(=O)O; NMeH = CN[C@@H](Cc1c[nH]cn1)C(=O)O; NHCH2(2-pyridyl) = c1ccc(CN*)nc1; NMeF = CN[C@@H](Cc1ccccc1)C(=O)O; αMeF = C[C@](N)(Cc1ccccc1)C(=O)O; ξαMeF = CC(N)(Cc1ccccc1)C(=O)O; Boc = CC(C)(C)OC(=O)*
# Biological target: T1, Renin (Homo sapiens, UniProt P00797)
# T1 sequence (P00797 whole entry): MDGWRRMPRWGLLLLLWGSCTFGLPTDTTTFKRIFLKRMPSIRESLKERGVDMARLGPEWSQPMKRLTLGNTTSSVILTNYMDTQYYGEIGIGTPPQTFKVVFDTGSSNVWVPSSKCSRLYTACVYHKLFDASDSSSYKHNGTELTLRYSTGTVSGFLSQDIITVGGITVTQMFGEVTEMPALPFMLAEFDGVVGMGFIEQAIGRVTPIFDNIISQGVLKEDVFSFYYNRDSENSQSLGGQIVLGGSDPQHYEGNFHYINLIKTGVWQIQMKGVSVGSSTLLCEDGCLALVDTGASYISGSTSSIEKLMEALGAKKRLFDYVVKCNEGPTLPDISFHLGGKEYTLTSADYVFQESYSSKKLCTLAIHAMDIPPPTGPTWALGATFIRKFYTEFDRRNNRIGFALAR
# Test: Inhibition of human plasma renin
# Format: cell-free
# Outline: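 Lyophilized human plasma with 0.1% EDTA as renin source. Plasma is combined with phenylmethylsulfonyl fluoride, maleate buffer pH 6.0 and inhibitor in 1% Tween 80/water, then incubated 90 min at 37 °C. Angiotensin I measured by radioimmunoassay. Percent inhibition taken vs control tubes; IC50 estimated graphically from 3–4 concentrations on a semilog plot.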
row,SMILES,IC50 [nM]
1,CC[C@H](C)[C@H](NC(=O)[C@@H](NC[C@H](CC(C)C)NC(=O)[C@H](Cc1c[nH]cn1)N(C)C(=O)[C@H](Cc1ccccc1)NC(=O)[C@@H]1CCCN1C(=O)OC(C)(C)C)C(C)C)C(=O)NCc1ccccn1,68
2,CC[C@H](C)[C@H](NC(=O)[C@@H](NC[C@H](CC(C)C)NC(=O)[C@H](Cc1c[nH]cn1)N(C)C(=O)[C@H](Cc1ccccc1)NC(=O)OC(C)(C)C)C(C)C)C(=O)NCc1ccccn1,450
3,CC[C@H](C)[C@H](NC(=O)[C@@H](C[C@H](O)[C@H](CC(C)C)NC(=O)[C@H](Cc1c[nH]cn1)N(C)C(=O)[C@H](Cc1ccccc1)NC(=O)OC(C)(C)C)C(C)C)C(=O)NCc1ccccn1,0.65
4,CCC(C)C(NC(=O)CC(O)C(CC(C)C)NC(=O)C(Cc1cnc[nH]1)N(C)C(=O)C(Cc1ccccc1)NC(=O)OC(C)(C)C)C(=O)NCc1ccccn1 (stereo not drawn),120
5,CC[C@H](C)[C@H](NC(=O)C[C@H](O)[C@H](CC(C)C)NC(=O)[C@H](Cc1ccccc1)NC(=O)[C@H](Cc1ccccc1)NC(=O)OC(C)(C)C)C(=O)NCc1ccccn1 (Boc-FF[Sta]I-{NHCH2(2-pyridyl)}),24
6,CC[C@H](C)[C@H](NC(=O)C[C@H](O)[C@H](CC(C)C)NC(=O)[C@H](Cc1ccccc1)N(C)C(=O)[C@H](Cc1ccccc1)NC(=O)OC(C)(C)C)C(=O)NCc1ccccn1 (Boc-F[NMeF][Sta]I-{NHCH2(2-pyridyl)}),100
7,CC[C@H](C)[C@H](NC(=O)C[C@H](O)[C@H](CC(C)C)NC(=O)[C@](C)(Cc1ccccc1)NC(=O)[C@H](Cc1ccccc1)NC(=O)OC(C)(C)C)C(=O)NCc1ccccn1 (Boc-F[αMeF][Sta]I-{NHCH2(2-pyridyl)}),> 10000
8,CC[C@H](C)[C@H](NC(=O)C[C@H](O)[C@H](CC(C)C)NC(=O)[C@H](Cc1c[nH]cn1)N(C)C(=O)[C@H](Cc1ccccc1)NC(=O)[C@@H]1CCCN1C(=O)OC(C)(C)C)C(=O)NCc1ccccn1 (Boc-PF[NMeH][Sta]I-{NHCH2(2-pyridyl)}),190
9,CC[C@H](C)[C@H](NC(=O)C[C@H](O)[C@H](CC(C)C)NC(=O)[C@H](Cc1ccccc1)NC(=O)[C@H](Cc1ccccc1)N(C)C(=O)OC(C)(C)C)C(=O)NCc1ccccn1 (Boc-[NMeF]F[Sta]I-{NHCH2(2-pyridyl)}),340
10,CC[C@H](C)[C@H](NC(=O)C[C@H](O)[C@H](CC(C)C)NC(=O)[C@H](Cc1c[nH]cn1)NC(=O)[C@H](Cc1ccccc1)N(C)C(=O)OC(C)(C)C)C(=O)NCc1ccccn1 (Boc-[NMeF]H[Sta]I-{NHCH2(2-pyridyl)}),720
11,CC[C@H](C)[C@H](NC(=O)C[C@H](O)[C@H](CC(C)C)NC(=O)[C@H](Cc1ccccc1)NC(=O)C(C)(Cc1ccccc1)NC(=O)OC(C)(C)C)C(=O)NCc1ccccn1 (stereo partly drawn) (Boc-[ξαMeF]F[Sta]I-{NHCH2(2-pyridyl)}),6800

# Biological target: T2, Cathepsin D (Bos taurus, UniProt P80209)
# T2 sequence (P80209 whole entry): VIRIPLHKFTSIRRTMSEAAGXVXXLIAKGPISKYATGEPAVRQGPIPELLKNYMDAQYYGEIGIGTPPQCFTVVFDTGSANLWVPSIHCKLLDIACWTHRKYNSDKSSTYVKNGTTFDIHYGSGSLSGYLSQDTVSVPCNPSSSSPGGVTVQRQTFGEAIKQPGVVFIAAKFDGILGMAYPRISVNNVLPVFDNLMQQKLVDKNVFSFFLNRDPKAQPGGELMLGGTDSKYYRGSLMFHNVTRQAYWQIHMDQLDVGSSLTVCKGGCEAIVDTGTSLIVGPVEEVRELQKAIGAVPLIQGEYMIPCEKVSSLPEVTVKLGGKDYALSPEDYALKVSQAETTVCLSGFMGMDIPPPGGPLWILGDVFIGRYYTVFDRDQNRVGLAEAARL
# Test: Inhibition of bovine cathepsin D
row,SMILES,IC50 [nM]
1,CC[C@H](C)[C@H](NC(=O)[C@@H](C[C@H](O)[C@H](CC(C)C)NC(=O)[C@H](Cc1c[nH]cn1)N(C)C(=O)[C@H](Cc1ccccc1)NC(=O)[C@@H]1CCCN1C(=O)OC(C)(C)C)C(C)C)C(=O)NCc1ccccn1,6300

# Biological target: Pepsin A (Sus scrofa, UniProt P00791)
# Test: Inhibition of porcine pepsin
# Outline: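 Porcine pepsin with porcine hemoglobin substrate in 0.02 M KCl-HCl buffer pH 2, with compounds dissolved in buffer. Incubation 25 min at 37 °C, then perchloric acid added and acid-soluble fraction absorbance read at 280 nm.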
# Sequence of Pepsin A (P00791 whole entry): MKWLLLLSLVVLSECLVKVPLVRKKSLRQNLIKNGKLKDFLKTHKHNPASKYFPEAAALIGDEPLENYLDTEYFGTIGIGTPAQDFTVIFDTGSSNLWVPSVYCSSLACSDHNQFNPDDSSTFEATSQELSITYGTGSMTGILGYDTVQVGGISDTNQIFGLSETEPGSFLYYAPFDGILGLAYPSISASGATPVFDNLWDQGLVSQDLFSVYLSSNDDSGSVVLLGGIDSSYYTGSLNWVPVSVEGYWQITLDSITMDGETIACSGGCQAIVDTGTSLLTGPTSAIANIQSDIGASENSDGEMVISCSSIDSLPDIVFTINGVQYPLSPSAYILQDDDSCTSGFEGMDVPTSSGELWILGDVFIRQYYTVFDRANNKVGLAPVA
row,SMILES,IC50 [nM]
1,CC[C@H](C)[C@H](NC(=O)[C@@H](C[C@H](O)[C@H](CC(C)C)NC(=O)[C@H](Cc1c[nH]cn1)N(C)C(=O)[C@H](Cc1ccccc1)NC(=O)[C@@H]1CCCN1C(=O)OC(C)(C)C)C(C)C)C(=O)NCc1ccccn1,6800
